Results on 25 compounds are retold here after ChEMBL document CHEMBL1671816, “Design and synthesis of oxymatrine analogues overcoming drug resistance in hepatitis B virus through targeting host heat stress cognate 70” (J Med Chem, 2011).

One series concerns HepG2 2.2.15. The series can be described thus: Inhibition of Hsc70 mRNA expression in human HepG2(2.2.15) cells at 100 ug/ml after 24 hrs by RT-PCR analysis. To be noted: HepG2 2.2.15, 24 h. The class given is functional. The essentials:
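HepG2.2.15 cells seeded at 5 × 10^4 per well in Opti-MEM with 10% FBS, grown for one day, then exposed to compound at 100 μg/mL for 24 h. Total RNA isolated with TRIZOL. Hsc70 mRNA measured by real-time RT-PCR with GAPDH as the reference gene.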

The nature of series [1]: Cytotoxicity against human HepG2(2.2.15) cells after 9 days. The series is classed as cell-based. The conditions noted are these: read-out: TC50. The essentials: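 Cytotoxicity in HepG2.2.15 cells cultured for 9 days at 37 °C, seeded at 2 × 10^4 per well. TC50 is the concentration killing 50% of cells relative to untreated controls.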
For series [2], the system named is Hepatitis B virus (human). The series can be described thus: Antiviral activity against HBV in human HepG2(2.2.15) cells assessed as reduction of viral DNA level after 9 days by RT-PCR analysis. The conditions noted are these: HepG2 2.2.15, 216 h.
Series [3] concerns Hepatitis B virus. The series can be described thus: Antiviral activity against wild type HBV infected in human Huh7.5 cells assessed as reduction of viral replication at 37 ug/ml after 36 hrs. The series is classed as functional. The conditions noted are these: Huh-7, 36 h, read-out: INH. The essentials: (§1)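 Huh7.5 cells (DMEM, 10% inactivated FBS, 1% pen-strep) plated at 2 × 10^5 per well, incubated overnight, then transiently transfected for 24 h with pcDNA3.1 carrying the full wild-type or lamivudine-resistant (rtL180M + rtM204V) HBV genome. After a PBS wash, treated in fresh medium for 36 h. Replicative-intermediate HBV DNA measured by real-time PCR. Run twice; mean and SD.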

Series [4] has as its system Hepatitis B virus. In words: Antiviral activity against lamivudine-resistant HBV infected in human Huh7.5 cells assessed as reduction of viral replication at 37 ug/ml after 36 hrs. The class given is functional. The conditions noted are these: Huh-7, 36 h, read-out: INH. The essentials: (§2)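 Huh7.5 cells (2 × 10^5/well) were plated, incubated overnight, then transiently transfected for 24 h with pcDNA3.1 carrying wild-type or lamivudine-resistant HBV (rtL180M + rtM204V). After a PBS wash they got fresh medium with drug (0.16 μg/mL for line 6, 37 μg/mL for line 7) for 36 h. HBV DNA replicative intermediate was measured by real-time PCR; experiment run twice, mean and SD.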

Series [5] relates to Mus musculus. The series can be described thus: Acute toxicity in ICR mouse assessed as mortality at up to 750 mg/kg, po after 7 days. The series is classed as organism-based. More on the design: dose 750 mg/kg, route oral. The conditions noted are these: in vivo, 168 h. The essentials:
(§3)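 Male and female ICR mice (22.0 ± 1.0 g), 10 per group (5 male, 5 female), given a single oral dose of 0 (1% polysorbate-80 in saline), 250, 500 or 750 mg/kg. Survival and body weight were monitored for 7 days. Blood was then drawn for AST, ALT, BUN and CRE as liver and kidney function markers.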

Series [6] in a line: Acute toxicity in po dosed ICR mouse assessed as mortality after 7 days. The series is classed as organism-based. To be noted: in vivo. The essentials: as §3
The subject of series [7] is Mus musculus. In words: Acute toxicity in ICR mouse assessed as change in body weight at up to 750 mg/kg, po after 7 days. The conditions noted are these: in vivo, 168 h. Also noted: dose 750 mg/kg, route oral. The class given is organism-based. The essentials:
as §3

The subject of series [8] is Mus musculus. The series can be described thus: Acute toxicity in ICR mouse assessed as liver function at up to 750 mg/kg, po after 7 days. The class given is organism-based. More on the design: dose 750 mg/kg, route oral. To be noted: in vivo, 168 h. The essentials: as §3
Series [9] relates to Mus musculus. The series can be described thus: Acute toxicity in ICR mouse assessed as kidney function at up to 750 mg/kg, po after 7 days. The class given is organism-based. Also noted: dose 750 mg/kg, route oral. To be noted: in vivo, 168 h. The essentials:
as §3

In series [10] the test system is Hepatitis B virus. In words: Antiviral activity against wild type HBV infected in human Huh7.5 cells assessed as reduction of viral replication at 0.16 ug/ml after 36 hrs. The series is classed as functional. The conditions noted are these: Huh-7, 36 h. The essentials:
as §1

In series [11] the test system is Hepatitis B virus. The series can be described thus: Antiviral activity against lamivudine-resistant HBV infected in human Huh7.5 cells assessed as reduction of viral replication at 0.16 ug/ml after 36 hrs. The series is classed as functional. The conditions noted are these: Huh-7, 36 h. The essentials:
as §2

With `O=C1CCC[C@@H]2[C@H]3CCCN4CCC[C@@H](CN12)[C@@H]34` [MATRINE], the inhibition at 100 µg/mL in the series on HepG2 2.2.15 was found to be 52.4%.
By IC50 is commonly meant the point on the concentration scale where inhibition reaches its midpoint. In the series on HepG2 2.2.15, `CCOC(=O)OC1C[C@@H]2[C@H]3CCCN4CCC[C@@H](CN2C(=O)C1O)[C@@H]34` (stereo not given in full) registered an inhibition at 100 µg/mL of 54.8%. Also, in series [1], the CC50 at 216 h stood at 1000 µM. Besides, the concentration for half-maximal inhibition (IC50) in series [2] was found to be 23.9 µM.
Usually LD50 stands for the dose expected to kill half of the subjects tested. With `CCOC1CC(=O)N2C[C@@H]3CCCN4CCC[C@@H]([C@H]34)[C@H]2C1` (stereo not given in full), the inhibition at 100 µg/mL in the series with HepG2 2.2.15 amounted to 74.1%. Further, the CC50 at 216 h in [1] was determined as 481 µM. The inhibition at 37 µg/mL was found to be 32% with Hepatitis B virus [3] and 35% in the series with Hepatitis B virus [4]. Further, the Activity result in the series on Mus musculus [5], with Mus musculus [7], with Mus musculus [8] and with Mus musculus [9] was “Non-toxic” throughout. The LD50 at 168 h in series [6] was greater than 750 mg/kg. The IC50 in [2] is 9.55 µM.
As to `Cl.O=C(CCl)OC1C[C@@H]2[C@H]3CCCN4CCC[C@@H](CN2C(=O)C1O)[C@@H]34` (stereo not given in full), the inhibition at 100 µg/mL with HepG2 2.2.15 stood at 88.2%. Besides, the CC50 at 216 h in series [1] was 1100 µM. The IC50 in series [2] turned out to be 14 µM.
`CCOC(=O)OC1C[C@@H]2[C@H]3CCCN4CCC[C@@H](CN2C(=O)C1OC(=O)OCC)[C@@H]34` (stereo not given in full) yielded an inhibition at 100 µg/mL in the series with HepG2 2.2.15 of less than 10%.
With `Cl.O=C(OC1C[C@@H]2[C@H]3CCCN4CCC[C@@H](CN2C(=O)C1O)[C@@H]34)c1ccccc1` (stereo not given in full), the inhibition at 100 µg/mL with HepG2 2.2.15 was found to be 34.5%. For the same compound, the CC50 at 216 h in series [1] was found to be 136 µM. Also, the IC50 in series [2] was 42.6 µM.
For `COC1=CC[C@@H]2[C@H]3CCCN4CCC[C@@H](CN2C1=O)[C@@H]34`, the inhibition at 100 µg/mL with HepG2 2.2.15 came out at 39.7%.
In turn, `O=C(OC1CC(=O)N2C[C@@H]3CCCN4CCC[C@@H]([C@H]34)[C@H]2C1)c1ccccc1` (stereo not given in full) registered an inhibition at 100 µg/mL in the series with HepG2 2.2.15 of 51%. In series [1], the CC50 at 216 h turned out to be 236 µM. For the same compound, the IC50 in series [2] came out at 16.3 µM.
In turn, `O=C(OC1C[C@@H]2[C@H]3CCCN4CCC[C@@H](CN2C(=O)C1OC(=O)c1ccc(F)c([N+](=O)[O-])c1)[C@@H]34)c1ccc(F)c([N+](=O)[O-])c1` (stereo not given in full) yielded an inhibition at 100 µg/mL with HepG2 2.2.15 of 30.8%.
For `O=C(O)P(=O)(O)O` [FOSCARNET], the CC50 at 216 h in series [1] was greater than 1000 µM. In addition, the concentration for half-maximal inhibition (IC50) in series [2] stood at 106 µM.
Take `O=C1CC(OCc2ccccc2)C[C@@H]2[C@H]3CCCN4CCC[C@@H](CN12)[C@@H]34` (stereo not given in full): in the series on HepG2 2.2.15, the inhibition at 100 µg/mL was determined as 24.7%. Besides, in series [1], the CC50 at 216 h was determined as 136 µM. For the same compound, in [2], the IC50 was found to be 14.4 µM.
For `CC(=O)OC1C[C@@H]2[C@H]3CCCN4CCC[C@@H](CN2C(=O)C1O)[C@@H]34.Cl` (stereo not given in full), the inhibition at 100 µg/mL in the series with HepG2 2.2.15 was determined as 37.1%. The CC50 at 216 h in series [1] was greater than 1000 µM. In [2], the IC50 amounted to 346 µM.
Regarding `Nc1ccn([C@@H]2CS[C@H](CO)O2)c(=O)n1` [LAMIVUDINE], the inhibition at 0.16 µg/mL in the series on Hepatitis B virus [10] worked out at 64%; in the series on Hepatitis B virus [11], 28%.
Turning to `CNC1CC(=O)N2C[C@@H]3CCCN4CCC[C@@H]([C@H]34)[C@H]2C1` (stereo not given in full), the inhibition at 100 µg/mL in the series with HepG2 2.2.15 came to 40.1%. Further, the CC50 at 216 h in [1] is greater than 1000 µM. Also, the IC50 in series [2] came out at 168 µM.
For the compound `O=C1C=CC[C@@H]2[C@H]3CCCN4CCC[C@@H](CN12)[C@@H]34` [SOPHOCARPINE], the inhibition at 100 µg/mL in the series on HepG2 2.2.15 came out at 21.6%.
Compound `COC1CC(=O)N2C[C@@H]3CCCN4CCC[C@@H]([C@H]34)[C@H]2C1` (stereo not given in full) had an inhibition at 100 µg/mL in the series on HepG2 2.2.15 of 48.6%. For the same compound, the CC50 at 216 h in series [1] was found to be 1110 µM. Also, the half-maximal inhibitory concentration (IC50) in series [2] worked out at 121 µM.
For the compound `O=C1C=CC[C@@H]2[C@H]3CCC[N+]4([O-])CCC[C@@H](CN12)[C@@H]34` (stereo not given in full) [OXYSOPHOCARPINE], the inhibition at 100 µg/mL in the series with HepG2 2.2.15 stood at 15.3%.
On to `O=C1C(O)C(O)C[C@@H]2[C@H]3CCCN4CCC[C@@H](CN12)[C@@H]34` (stereo not given in full) [13,14-DIHYDROXYMATRINE], for which, in the series with HepG2 2.2.15, the inhibition at 100 µg/mL was 38.9%. Moreover, the CC50 at 216 h in series [1] was greater than 1000 µM. Also, in [2], the IC50 was 47.1 µM.
For the compound `O=C1CC(C[N+](=O)[O-])C[C@@H]2[C@H]3CCCN4CCC[C@@H](CN12)[C@@H]34` (stereo not given in full), in the series with HepG2 2.2.15, the inhibition at 100 µg/mL is 35.8%. The CC50 at 216 h in [1] was greater than 1000 µM. Besides, the IC50 in series [2] turned out to be 54.5 µM.
As to `O=C(OC1C[C@@H]2[C@H]3CCCN4CCC[C@@H](CN2C(=O)C1O)[C@@H]34)c1ccc(F)c([N+](=O)[O-])c1` (stereo not given in full), the inhibition at 100 µg/mL in the series with HepG2 2.2.15 is 43.4%.
Same read-out and setting: under `COC1C[C@@H]2[C@H]3CCCN4CCC[C@@H](CN2C(=O)C1OC)[C@@H]34` (stereo not given in full) stands 39.3%; under `O=C1CCC[C@@H]2[C@H]3CCC[N+]4([O-])CCC[C@@H](CN12)[C@@H]34` (stereo not given in full) [OXYMATRINE], 55%.
`O=C1C(OCc2ccccc2)C(OCc2ccccc2)C[C@@H]2[C@H]3CCCN4CCC[C@@H](CN12)[C@@H]34` (stereo not given in full) yielded an inhibition at 100 µg/mL in the series on HepG2 2.2.15 of 45.4%. For the same compound, in series [1], the CC50 at 216 h is 37 µM. Also, in [2], the IC50 amounted to 2.76 µM.
In turn, `O=C1CC(O)C[C@@H]2[C@H]3CCCN4CCC[C@@H](CN12)[C@@H]34` (stereo not given in full) [13-HYDROXYMATRINE] came in with an inhibition at 100 µg/mL in the series with HepG2 2.2.15 of 50.4%.
With `CC(Cl)C(=O)OC1C[C@@H]2[C@H]3CCCN4CCC[C@@H](CN2C(=O)C1O)[C@@H]34.Cl` (stereo not given in full), the inhibition at 100 µg/mL with HepG2 2.2.15 came to 48.6%. Moreover, in series [1], the CC50 at 216 h is greater than 1000 µM. Also, the IC50 in [2] came to 592 µM.
